# Measurements pooled from the literature.
# Protocols differ between the studies behind these lines.
# Target: Serine/threonine-protein kinase TAO2 (TAOK2, Homo sapiens, UniProt Q9UL54)
# Sequence (Q9UL54 1-1235, as in one of the studies): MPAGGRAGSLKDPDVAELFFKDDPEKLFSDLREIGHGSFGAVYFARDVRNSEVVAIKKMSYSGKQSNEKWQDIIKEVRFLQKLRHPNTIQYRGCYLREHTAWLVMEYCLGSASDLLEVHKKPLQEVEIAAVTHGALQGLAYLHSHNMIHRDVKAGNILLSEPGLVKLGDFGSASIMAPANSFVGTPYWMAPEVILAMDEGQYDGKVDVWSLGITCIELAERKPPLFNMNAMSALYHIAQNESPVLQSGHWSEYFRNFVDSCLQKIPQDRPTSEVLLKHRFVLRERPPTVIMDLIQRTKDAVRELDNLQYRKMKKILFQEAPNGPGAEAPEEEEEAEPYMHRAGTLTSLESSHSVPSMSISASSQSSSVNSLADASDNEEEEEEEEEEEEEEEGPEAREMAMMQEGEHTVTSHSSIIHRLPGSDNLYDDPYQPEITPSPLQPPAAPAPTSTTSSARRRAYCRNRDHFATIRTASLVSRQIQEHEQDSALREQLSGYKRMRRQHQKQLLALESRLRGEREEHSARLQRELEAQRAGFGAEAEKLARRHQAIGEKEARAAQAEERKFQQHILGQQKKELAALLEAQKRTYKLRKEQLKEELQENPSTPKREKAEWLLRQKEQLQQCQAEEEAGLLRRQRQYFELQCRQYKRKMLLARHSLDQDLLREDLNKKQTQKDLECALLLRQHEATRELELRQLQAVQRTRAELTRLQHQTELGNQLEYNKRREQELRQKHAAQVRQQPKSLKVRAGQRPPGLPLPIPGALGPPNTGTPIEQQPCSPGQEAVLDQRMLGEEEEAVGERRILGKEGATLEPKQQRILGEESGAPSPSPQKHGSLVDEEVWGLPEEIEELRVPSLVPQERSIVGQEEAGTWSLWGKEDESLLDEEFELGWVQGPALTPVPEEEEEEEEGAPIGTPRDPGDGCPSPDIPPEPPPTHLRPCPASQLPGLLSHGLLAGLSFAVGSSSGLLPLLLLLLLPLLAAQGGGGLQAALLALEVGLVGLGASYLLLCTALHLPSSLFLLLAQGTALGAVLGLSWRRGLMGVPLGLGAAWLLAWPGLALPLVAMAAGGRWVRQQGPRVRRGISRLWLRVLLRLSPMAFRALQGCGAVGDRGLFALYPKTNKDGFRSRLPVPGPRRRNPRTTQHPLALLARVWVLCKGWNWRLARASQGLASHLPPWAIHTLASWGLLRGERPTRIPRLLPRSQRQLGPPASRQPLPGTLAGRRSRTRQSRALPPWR
Compound,effect on,action,technique,concentration,measurement,result
O=C(NS(=O)(=O)c1ccc(NCC2CCOCC2)c([N+](=O)[O-])c1)c1ccc(N2CCN(Cc3ccc(C(F)(F)F)cc3-c3ccc(Cl)cc3)CC2)cc1Oc1cnc2[nH]ccc2c1,cell-free assay,,competition with immobilised ligand,1 µM,remaining binding,82%
CSc1nc(C)c(-c2ccnc(Nc3ccc(N4CCOCC4)cc3)c2)[nH]1,enzyme activity,inhibitor,,10 µM,inhibition,2.1%
CCN(CC)CCNC(=O)c1c(C)[nH]c(/C=C2\C(=O)Nc3ccc(F)cc32)c1C,enzyme activity,inhibitor,,0.3 µM,inhibition,-3%
c1ccc(CNc2nc(N3CCOc4ccccc43)nc3c2CCCC3)cc1,target engagement in cells,inhibitor,chemoproteomics,20 mM,inhibition,-2.6%
CC(=O)N1CCC(c2ccc(C(=O)NC3=NCCN3)cc2C(F)(F)F)CC1,cell-free assay,,competition with immobilised ligand,1 µM,remaining binding,100%
CN1CC(Oc2cnc(C#N)cc2-c2ccn3nc(NC(=O)C4CC4)cc3c2)C1,enzyme activity,inhibitor,,1 µM,inhibition,0%
Cc1ccc(Nc2nccc(N(C)c3ccc4c(C)n(C)nc4c3)n2)cc1S(N)(=O)=O,enzyme activity,inhibitor,,0.3 µM,inhibition,43%
COc1cc(Cl)c(C(=O)N[C@@H](CN[C@H]2CC[C@@H](N)CC2)Cc2ccc(C#N)cc2)cc1-c1ccc(CN[C@H](C)c2ccc(C)cc2)o1,enzyme activity,inhibitor,,1 µM,remaining activity,96%
CN1CCN(c2cnc3c(C4CCN(C(=O)c5ccc(OC(F)(F)F)cc5N)CC4)ncnc3c2)CC1,cell-free assay,,competition with immobilised ligand,1 µM,remaining binding,100%
CCCS(=O)(=O)Nc1ccc(F)c(C(=O)c2c[nH]c3ncc(-c4ccc(Cl)cc4)cc23)c1F,enzyme activity,inhibitor,,1 µM,inhibition,< 10%
COc1cc(-c2cc(-c3ccc(N4CCNCC4)cc3)cnc2C)cc(OC)c1OC,enzyme activity,inhibitor,,0.1 µM,inhibition,2%
C[C@@H]1CCN(c2nccc(-c3cnn4ncccc34)n2)C1,binding,,,1 µM,remaining binding,75%
CC(C)(C)c1nc(-c2cccc(NS(=O)(=O)c3c(F)cccc3F)c2F)c(-c2ccnc(N)n2)s1,enzyme activity,inhibitor,radiometric,1 µM,remaining activity,35%
O=C(Nc1ccc(Oc2ccc(F)cc2)cc1)N1CCc2ncccc2[C@H]1c1ccc(F)cc1,cell-free assay,,competition with immobilised ligand,1 µM,remaining binding,100%
Fc1cccc(-n2cnc3c(NCc4nc5c(F)c(F)ccc5[nH]4)nc(N4CCOCC4)nc32)c1,binding,,competition with immobilised ligand,10 µM,binding vs control,35%
O=C(N1CCS(=O)(=O)CC1)N1C[C@H](c2ccc(OC(F)(F)F)cc2)C[C@H](c2nc(C3CC3)no2)C1,cell-free assay,,competition with immobilised ligand,1 µM,remaining binding,100%
CNC(=O)c1cc(Oc2ccc(NC(=O)Nc3ccc(Cl)c(C(F)(F)F)c3)cc2)ccn1,enzyme activity,inhibitor,,10 µM,inhibition,102%
